Reference: ChEMBL document CHEMBL1926502, “The discovery of UK-369003, a novel PDE5 inhibitor with the potential for oral bioavailability and dose-proportional pharmacokinetics” (Bioorg Med Chem, 2012)
Values after ≈ are worked out from the molar mass of the structure shown.

Columns and labels:
[1] = test system: Caco-2; experiment: Efflux ratio of apparent permeability from apical to basolateral to basolateral to apical side of human Caco2 cells; type: ADME, cell-based
Method in brief: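 Caco-2 cell monolayers; flux measured in both directions, and the efflux ratio is taken as apical→basolateral flux divided by basolateral→apical flux.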

[2] = organism: Homo sapiens; experiment: Selectivity ratio of IC50 for PDE6 to IC50 for human PDE5
Method in brief: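 PDE5 was prepared from human corpus cavernosum and cone PDE6 from dog retina (anion-exchange fraction). IC50s came from concentration–response curves in a scintillation proximity assay with [3H]/unlabelled cGMP (1:3) at about 1/3 Km, so IC50 = Ki. Buffer was 20 mM Tris-HCl pH 7.4, 5 mM MgCl2, 1 mg/mL BSA; 30–60 min at 30 °C, <30% turnover. Ratio = PDE6 IC50/PDE5 IC50.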

[3] = Half life in human liver microsomes; type: ADME, Microsome
[4] = Apparent permeability from apical to basolateral side of human Caco2 cells at 25 uM; type: ADME, cell-based; conditions: Caco-2
[5] = biological target: cGMP-specific 3',5'-cyclic phosphodiesterase (Homo sapiens, UniProt O76074); experiment: Inhibition of human PDE5 isolated from corpus cavernosum after 30 to 60 mins by scintillation counting method
[6] = Lipophilicity, log D of the compound at pH 7.4; type: physicochemical; conditions: buffer
[7] = Clearance in rat at 1 mg/kg, iv; type: ADME, organism-based; set-up: dose 1 mg/kg, route intravenous; conditions: in vivo
[8] = Clearance in dog at 0.5 mg/kg, iv; type: ADME, organism-based, Canis lupus familiaris; set-up: dose 0.5 mg/kg, route intravenous; conditions: in vivo
[9] = Volume of distribution in rat at 1 mg/kg, iv and 2 mg/kg, po; type: ADME, organism-based; conditions: in vivo
[10] = Tmax in human at 1.43 mg/kg, po; type: ADME, organism-based; set-up: dose 1.43 mg/kg, route oral; conditions: in vivo
[11] = Oral bioavailability in rat at 2 mg/kg; type: ADME, organism-based; conditions: in vivo
[12] = Elimination half life in rat at 1 mg/kg, iv and 2 mg/kg, po; type: ADME, organism-based; conditions: in vivo, read-out: beta t1/2 (converted)
[13] = test system: Homo sapiens; experiment: Oral bioavailability in human at 1.43 mg/kg; type: ADME, organism-based; conditions: in vivo
[14] = Aqueous solubility of the compound at pH 6.7; type: physicochemical; conditions: buffer
[15] = Elimination half life in human at 0.43 mg/kg, iv; type: ADME, organism-based; set-up: dose 0.43 mg/kg, route intravenous; conditions: in vivo, read-out: beta t1/2 (converted)
[16] = Elimination half life in dog at 0.5 mg/kg, iv and 1 mg/kg, po; type: ADME, organism-based, Canis lupus familiaris; conditions: in vivo, read-out: beta t1/2 (converted)
[17] = Cmax in human at 1.43 mg/kg, po; type: ADME, organism-based; set-up: dose 1.43 mg/kg, route oral; conditions: in vivo
[18] = Aqueous solubility of the compound in 0.2 M lactate buffer at pH 4.3; type: physicochemical
[19] = Volume of distribution in dog at 0.5 mg/kg, iv and 1 mg/kg, po; type: ADME, organism-based, Canis lupus familiaris; conditions: in vivo
[20] = Volume of distribution in human at 0.43 mg/kg, iv; type: ADME, organism-based; set-up: dose 0.43 mg/kg, route intravenous; conditions: in vivo
[21] = test system: Homo sapiens; experiment: AUC in human at 1.43 mg/kg, po; type: ADME, organism-based, Plasma; set-up: dose 1.43 mg/kg, route oral; conditions: in vivo
Method in brief: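 Human pharmacokinetic study. The oral arm was given at 1.43 mg/kg, and a separate intravenous arm at 0.43 mg/kg. AUC (ng h/ml) was derived from the oral dosing, alongside Cmax, Tmax and oral bioavailability.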

[22] = Oral bioavailability in dog at 1 mg/kg; type: ADME, organism-based, Canis lupus familiaris; conditions: in vivo

| Ratio IC50 [2] | IC50 [5] | Compound | also measured |
| --- | --- | --- | --- |
| 51 | 0.69 nM | CCCOc1ncc(S(=O)(=O)N2CCN(CC)CC2)cc1-c1nc2c(CC)n(CCOC)nc2c(=O)[nH]1 | – |
| 306 | 1.53 nM | CCc1c2nc(-c3cc(S(=O)(=O)N4CCN(CC)CC4)cnc3OCCOC)[nH]c(=O)c2nn1CCOC | Ratio [1]: 4.2; half-life [3]: 70 min; Papp A→B at 25 µM [4]: 9 ×10⁻⁶ cm/s; logD [6]: 1.4 |
| 28 | 15.8 nM | CCOc1ncc(S(=O)(=O)N2CCN(CC)CC2)cc1-c1nc2c(CC)n(C3CNC3)nc2c(=O)[nH]1 | – |
| 171 | 1 nM | CCCCOc1ncc(S(=O)(=O)N2CCN(CC)CC2)cc1-c1nc2c(CC)n(CCN(C)C)nc2c(=O)[nH]1 | Ratio [1]: 7; Papp A→B at 25 µM [4]: 2.8 ×10⁻⁶ cm/s; logD [6]: 3 |
| 219 | 1.76 nM | CCc1c2nc(-c3cc(S(=O)(=O)N4CCN(CC)CC4)cnc3OCCOC)[nH]c(=O)c2nn1C1CCC1 | – |
| – | 1.23 nM | CCOc1ncc(S(=O)(=O)N2CCN(CC)CC2)cc1-c1nc2c(CC)n(CCOC)nc2c(=O)[nH]1 | clearance [7]: 26.6 mL/min/kg; clearance [8]: 16 mL/min/kg; Vd [9]: 2.2 L/kg; Tmax [10]: 60 min; bioavailability [11]: 61%; half-life [12]: 57 min; F [13]: 34%; solubility [14]: 100 mg/mL (≈ 192 mM); half-life [3]: 28 min; half-life [15]: 156 min; half-life [16]: 126 min; Papp A→B at 25 µM [4]: 16 ×10⁻⁶ cm/s; Cmax [17]: 205 ng/mL; solubility [18]: > 14 mg/mL; Vd [19]: 2.8 L/kg; Vd [20]: 2.8 L/kg; AUC [21]: 95.2 ng·h/mL; logD [6]: 2.1; bioavailability [22]: 55% |
| 52 | 8.2 nM | CCOc1ncc(S(=O)(=O)N2CCN(CC)CC2)cc1-c1nc2c(CC)n(C3CN(C)C3)nc2c(=O)[nH]1 | – |
| 100 | 0.31 nM | CCCCOc1ncc(S(=O)(=O)N2CCN(CC)CC2)cc1-c1nc2c(CC)n(C3CCN(S(C)(=O)=O)CC3)nc2c(=O)[nH]1 | – |
| 170 | 1.83 nM | CCCn1nc2c(=O)[nH]c(-c3cc(S(=O)(=O)N4CCN(CC)CC4)cnc3OCCOC)nc2c1CC | – |
| 189 | 1.01 nM | CCc1c2nc(-c3cc(S(=O)(=O)N4CCN(CC)CC4)cnc3OCCOC)[nH]c(=O)c2nn1CC1CC1 | – |
| 209 | 0.78 nM | CCCCOc1ncc(S(=O)(=O)N2CCN(CC)CC2)cc1-c1nc2c(CC)n(C3CN(C)C3)nc2c(=O)[nH]1 | Ratio [1]: 4; half-life [3]: 74 min; Papp A→B at 25 µM [4]: 6 ×10⁻⁶ cm/s; logD [6]: 2.8 |
| 241 | 1.66 nM | CCc1c2nc(-c3cc(S(=O)(=O)N4CCN(CC)CC4)cnc3OCCOC)[nH]c(=O)c2nn1C1CCOCC1 | – |
| 184 | 0.74 nM | CCCCOc1ncc(S(=O)(=O)N2CCN(CC)CC2)cc1-c1nc2c(CC)n(C3CCN(C)CC3)nc2c(=O)[nH]1 | – |

The remaining lines, values behind:

| Compound | Ratio IC50 [2] | IC50 [5] | also measured |
| --- | --- | --- | --- |
| CCc1c2nc(-c3cc(S(=O)(=O)N4CCN(CC)CC4)cnc3OCCOC)[nH]c(=O)c2nn1CC(C)C | 331 | 1.04 nM | Ratio [1]: 2.5; half-life [3]: 11 min; Papp A→B at 25 µM [4]: 24 ×10⁻⁶ cm/s; logD [6]: 2.8 |
| CCOc1ncc(S(=O)(=O)N2CCN(CC)CC2)cc1-c1nc2c3n(nc2c(=O)[nH]1)CCCC3C (single isomer, unassigned; (+)) [listing 1 of 2 here] | – | 3.35 nM | – |
| CCOc1ncc(S(=O)(=O)N2CCN(CC)CC2)cc1-c1nc2c(CC)n(CCN3CCOCC3)nc2c(=O)[nH]1 | 184 | 0.86 nM | Ratio [1]: 11.2; half-life [3]: 18 min; Papp A→B at 25 µM [4]: 2.5 ×10⁻⁶ cm/s; logD [6]: 1.6 |
| CCc1c2nc(-c3cc(S(=O)(=O)N4CCN(CC)CC4)cnc3OCc3ccccn3)[nH]c(=O)c2nn1CCOC | 309 | 0.75 nM | – |
| CCc1c2nc(-c3cc(S(=O)(=O)N4CCN(CC)CC4)cnc3OCCOC)[nH]c(=O)c2nn1C(C)C | 354 | 1.36 nM | – |
| CCCOc1ncc(S(=O)(=O)N2CCN(CC)CC2)cc1-c1nc2c3n(nc2c(=O)[nH]1)CCCC3 | 55 | 2.47 nM | – |
| CCc1c2nc(-c3cc(S(=O)(=O)N4CCN(CC)CC4)cnc3OCC(C)C)[nH]c(=O)c2nn1CCCN(C)C | 404 | 2.44 nM | – |
| CCc1c2nc(-c3cc(S(=O)(=O)N4CCN(CC)CC4)cnc3OCC(C)C)[nH]c(=O)c2nn1CCOC | 204 | 0.69 nM | Ratio [1]: 1.1; half-life [3]: 7 min; Papp A→B at 25 µM [4]: 40 ×10⁻⁶ cm/s; logD [6]: 2.9 |
| CCN1CCN(S(=O)(=O)c2cnc(OCCOC)c(-c3nc4c5n(nc4c(=O)[nH]3)CCCC5C)c2)CC1 (single isomer, unassigned; (-)) [listing 1 of 2 here] | 490 | – | – |
| CCN1CCN(S(=O)(=O)c2cnc(OCCOC)c(-c3nc4c5n(nc4c(=O)[nH]3)CCCC5C)c2)CC1 (single isomer, unassigned; (-)) [listing 2 of 2 here] | – | 1.96 nM | clearance [8]: 20 mL/min/kg; Ratio [1]: 1.5; half-life [3]: 11.2 min; half-life [16]: 90 min; Papp A→B at 25 µM [4]: 24 ×10⁻⁶ cm/s; Vd [19]: 2.6 L/kg; logD [6]: 1.6; bioavailability [22]: 18% |
| CCOc1ncc(S(=O)(=O)N2CCN(CC)CC2)cc1-c1nc2c3n(nc2c(=O)[nH]1)CCCC3C (single isomer, unassigned; (-)) [listing 1 of 2 here] | 55 | – | – |
| CCOc1ncc(S(=O)(=O)N2CCN(CC)CC2)cc1-c1nc2c3n(nc2c(=O)[nH]1)CCCC3C (single isomer, unassigned; (+)) [listing 2 of 2 here] | 125 | – | – |
| CCCn1nc2c(=O)[nH]c(-c3cc(S(=O)(=O)N4CCN(C)CC4)cnc3OCCOC)nc2c1CC | 165 | 4.35 nM | – |
| CCCOc1ccc(S(=O)(=O)N2CCN(CC)CC2)cc1-c1nc2c(CC)n(Cc3ccccn3)nc2c(=O)[nH]1 | 842 | – | – |
| CCc1c2nc(-c3cc(S(=O)(=O)N4CCN(C)CC4)cnc3OCCOC)[nH]c(=O)c2nn1CC(C)C | 237 | 2.89 nM | Ratio [1]: 2.2; half-life [3]: 28 min; Papp A→B at 25 µM [4]: 19 ×10⁻⁶ cm/s; logD [6]: 2.3 |
| CCN1CCN(S(=O)(=O)c2cnc(OCCOC)c(-c3nc4c5n(nc4c(=O)[nH]3)CCCC5C)c2)CC1 (single isomer, unassigned; (+)) [listing 1 of 2 here] | – | 2.76 nM | – |
| CCOc1ncc(S(=O)(=O)N2CCN(CC)CC2)cc1-c1nc2c3n(nc2c(=O)[nH]1)CCCC3C (single isomer, unassigned; (-)) [listing 2 of 2 here] | – | 3.7 nM | – |
| CCN1CCN(S(=O)(=O)c2cnc(OCCOC)c(-c3nc4c5n(nc4c(=O)[nH]3)CCCC5)c2)CC1 | 392 | 8.5 nM | – |
| CCc1c2nc(-c3cc(S(=O)(=O)N4CCN(CC)CC4)cnc3OCCOC)[nH]c(=O)c2nn1CCN1CCOCC1 | 210 | 1.27 nM | Ratio [1]: 8; half-life [3]: 48 min; Papp A→B at 25 µM [4]: 2.8 ×10⁻⁶ cm/s; logD [6]: 1.1 |
| CCOc1ncc(S(=O)(=O)N2CCN(CC)CC2)cc1-c1nc2c3n(nc2c(=O)[nH]1)CCCC3 | 70 | 10.8 nM | – |
| CCc1c2nc(-c3cc(S(=O)(=O)N4CCN(CC)CC4)cnc3OCC3CC3)[nH]c(=O)c2nn1CCN1CCOCC1 | 153 | 0.26 nM | – |
| CCN1CCN(S(=O)(=O)c2cnc(OCCOC)c(-c3nc4c5n(nc4c(=O)[nH]3)CCCC5C)c2)CC1 (single isomer, unassigned; (+)) [listing 2 of 2 here] | 149 | – | – |
